Test results from ChEMBL document CHEMBL4689842, “EUbOPEN Chemogenomics Library wave 1” (2021).

How the values were obtained:
Assay type in all cases: toxicity, cell-based
Fibroblast [1] = assay: Multiplex assay against human fibroblast
How it was run: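 Imaging took place on a CQ1 microscope at 37°C and 5% CO2 once compound had been added to live cells stained at seeding with Hoechst33342, BioTracker Green Microtubule Cytoskeleton Dye, MitoTracker Red and Annexin V Alexa Fluor 680. CellPathfinder machine-learning gating classed cells as Hoechst high-intensity objects or normal cells, classed normal cells as having healthy, pyknosed or fragmented nuclei, and classed pyknosed cells as mitotic or apoptotic. Tubulin, mitochondrial-mass and membrane-permeability phenotypes are per cents of the healthy-nucleus cells.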

Fibroblast [2] = assay: Incucyte cell viability with human fibroblast; details: 10 µM, compound concentration 10 uM; further: filed as whole numbers so only -1 and 0 and 1 occur
U2OS = assay: Incucyte cell viability with U2OS; details: human, 10 µM, compound concentration 10 uM; further: filed as whole numbers so only -1 and 0 and 1 occur
[3] = 12 h, 1 µM, compound concentration 1 uM, replicate 1
[4] = 12 h, 1 µM, compound concentration 1 uM, replicate 2
[5] = 12 h, 10 µM, compound concentration 10 uM, replicate 1
[6] = 12 h, 10 µM, compound concentration 10 uM, replicate 2
[7] = 24 h, 1 µM, compound concentration 1 uM, replicate 1
[8] = 24 h, 1 µM, compound concentration 1 uM, replicate 2
[9] = 24 h, 10 µM, compound concentration 10 uM, replicate 1
[10] = 24 h, 10 µM, compound concentration 10 uM, replicate 2
[11] = 48 h, 1 µM, compound concentration 1 uM, replicate 1
[12] = 48 h, 1 µM, compound concentration 1 uM, replicate 2
[13] = 48 h, 10 µM, compound concentration 10 uM, replicate 1
[14] = 48 h, 10 µM, compound concentration 10 uM, replicate 2
[15] = 0 h, replicate number 1, timepoint 0 hours
[16] = 18 h, replicate number 1, timepoint 18 hours
[17] = 24 h, replicate number 1, timepoint 24 hours

CC(/C=C1\SC(=S)N(CCCC(=O)Nc2ccc(C(=O)O)c(O)c2)C1=O)=C\c1ccccc1
Population Apoptotic (%) (Fibroblast [1]; [3]): 59% | Population Fragmented Nuclei (%) (Fibroblast [1]; [3]): 22% | Population Healthy Nuclei (%) (Fibroblast [1]; [3]): 47% | Population Hoechst High Intensity Objects (%) (Fibroblast [1]; [3]): 11% | Population Membrane Permeable-Phenotype (%) (Fibroblast [1]; [3]): 31% | Population Mitochondria Different-Phenotype (%) (Fibroblast [1]; [3]): 4% | Population Mitotic Cells (%) (Fibroblast [1]; [3]): 40% | Population Normal (%) (Fibroblast [1]; [3]): 88% | Population Pyknosed Nuclei (%) (Fibroblast [1]; [3]): 29% | Population Tubulin-Different-Phenotype (%) (Fibroblast [1]; [3]): 38% | Total Cell Count (Fibroblast [1]; [3]): 167 | Population Apoptotic (%) (Fibroblast [1]; [4]): 33% | Population Fragmented Nuclei (%) (Fibroblast [1]; [4]): 10% | Population Healthy Nuclei (%) (Fibroblast [1]; [4]): 81% | Population Hoechst High Intensity Objects (%) (Fibroblast [1]; [4]): 6% | Population Membrane Permeable-Phenotype (%) (Fibroblast [1]; [4]): 7% | Population Mitochondria Different-Phenotype (%) (Fibroblast [1]; [4]): 7% | Population Mitotic Cells (%) (Fibroblast [1]; [4]): 66% | Population Normal (%) (Fibroblast [1]; [4]): 93% | Population Pyknosed Nuclei (%) (Fibroblast [1]; [4]): 7% | Population Tubulin-Different-Phenotype (%) (Fibroblast [1]; [4]): 7% | Total Cell Count (Fibroblast [1]; [4]): 65 | Population Apoptotic (%) (Fibroblast [1]; [5]): 62% | Population Fragmented Nuclei (%) (Fibroblast [1]; [5]): 32% | Population Healthy Nuclei (%) (Fibroblast [1]; [5]): 48% | Population Hoechst High Intensity Objects (%) (Fibroblast [1]; [5]): 61% | Population Membrane Permeable-Phenotype (%) (Fibroblast [1]; [5]): 40% | Population Mitochondria Different-Phenotype (%) (Fibroblast [1]; [5]): 9% | Population Mitotic Cells (%) (Fibroblast [1]; [5]): 37% | Population Normal (%) (Fibroblast [1]; [5]): 38% | Population Pyknosed Nuclei (%) (Fibroblast [1]; [5]): 18% | Population Tubulin-Different-Phenotype (%) (Fibroblast [1]; [5]): 54% | Total Cell Count (Fibroblast [1]; [5]): 331 | Population Apoptotic (%) (Fibroblast [1]; [6]): 44% | Population Fragmented Nuclei (%) (Fibroblast [1]; [6]): 17% | Population Healthy Nuclei (%) (Fibroblast [1]; [6]): 72% | Population Hoechst High Intensity Objects (%) (Fibroblast [1]; [6]): 7% | Population Membrane Permeable-Phenotype (%) (Fibroblast [1]; [6]): 6% | Population Mitochondria Different-Phenotype (%) (Fibroblast [1]; [6]): 6% | Population Mitotic Cells (%) (Fibroblast [1]; [6]): 55% | Population Normal (%) (Fibroblast [1]; [6]): 92% | Population Pyknosed Nuclei (%) (Fibroblast [1]; [6]): 10% | Population Tubulin-Different-Phenotype (%) (Fibroblast [1]; [6]): 9% | Total Cell Count (Fibroblast [1]; [6]): 88 | Population Apoptotic (%) (Fibroblast [1]; [7]): 54% | Population Fragmented Nuclei (%) (Fibroblast [1]; [7]): 23% | Population Healthy Nuclei (%) (Fibroblast [1]; [7]): 50% | Population Hoechst High Intensity Objects (%) (Fibroblast [1]; [7]): 7% | Population Membrane Permeable-Phenotype (%) (Fibroblast [1]; [7]): 29% | Population Mitochondria Different-Phenotype (%) (Fibroblast [1]; [7]): 1% | Population Mitotic Cells (%) (Fibroblast [1]; [7]): 45% | Population Normal (%) (Fibroblast [1]; [7]): 92% | Population Pyknosed Nuclei (%) (Fibroblast [1]; [7]): 25% | Population Tubulin-Different-Phenotype (%) (Fibroblast [1]; [7]): 37% | Total Cell Count (Fibroblast [1]; [7]): 155 | Population Fragmented Nuclei (%) (Fibroblast [1]; [8]): 12% | Population Healthy Nuclei (%) (Fibroblast [1]; [8]): 76% | Population Hoechst High Intensity Objects (%) (Fibroblast [1]; [8]): 6% | Population Membrane Permeable-Phenotype (%) (Fibroblast [1]; [8]): 4% | Population Mitochondria Different-Phenotype (%) (Fibroblast [1]; [8]): 10% | Population Normal (%) (Fibroblast [1]; [8]): 93% | Population Pyknosed Nuclei (%) (Fibroblast [1]; [8]): 10% | Population Tubulin-Different-Phenotype (%) (Fibroblast [1]; [8]): 12% | Total Cell Count (Fibroblast [1]; [8]): 64 | Population Apoptotic (%) (Fibroblast [1]; [9]): 53% | Population Fragmented Nuclei (%) (Fibroblast [1]; [9]): 32% | Population Healthy Nuclei (%) (Fibroblast [1]; [9]): 45% | Population Hoechst High Intensity Objects (%) (Fibroblast [1]; [9]): 57% | Population Membrane Permeable-Phenotype (%) (Fibroblast [1]; [9]): 44% | Population Mitochondria Different-Phenotype (%) (Fibroblast [1]; [9]): 6% | Population Mitotic Cells (%) (Fibroblast [1]; [9]): 46% | Population Normal (%) (Fibroblast [1]; [9]): 42% | Population Pyknosed Nuclei (%) (Fibroblast [1]; [9]): 22% | Population Tubulin-Different-Phenotype (%) (Fibroblast [1]; [9]): 44% | Total Cell Count (Fibroblast [1]; [9]): 326 | Population Apoptotic (%) (Fibroblast [1]; [10]): 44% | Population Fragmented Nuclei (%) (Fibroblast [1]; [10]): 9% | Population Healthy Nuclei (%) (Fibroblast [1]; [10]): 83% | Population Hoechst High Intensity Objects (%) (Fibroblast [1]; [10]): 4% | Population Membrane Permeable-Phenotype (%) (Fibroblast [1]; [10]): 5% | Population Mitochondria Different-Phenotype (%) (Fibroblast [1]; [10]): 14% | Population Mitotic Cells (%) (Fibroblast [1]; [10]): 55% | Population Normal (%) (Fibroblast [1]; [10]): 95% | Population Pyknosed Nuclei (%) (Fibroblast [1]; [10]): 7% | Population Tubulin-Different-Phenotype (%) (Fibroblast [1]; [10]): 14% | Total Cell Count (Fibroblast [1]; [10]): 115 | Population Apoptotic (%) (Fibroblast [1]; [11]): 62% | Population Fragmented Nuclei (%) (Fibroblast [1]; [11]): 34% | Population Healthy Nuclei (%) (Fibroblast [1]; [11]): 52% | Population Hoechst High Intensity Objects (%) (Fibroblast [1]; [11]): 14% | Population Membrane Permeable-Phenotype (%) (Fibroblast [1]; [11]): 30% | Population Mitochondria Different-Phenotype (%) (Fibroblast [1]; [11]): 3% | Population Mitotic Cells (%) (Fibroblast [1]; [11]): 37% | Population Normal (%) (Fibroblast [1]; [11]): 85% | Population Pyknosed Nuclei (%) (Fibroblast [1]; [11]): 12% | Population Tubulin-Different-Phenotype (%) (Fibroblast [1]; [11]): 33% | Total Cell Count (Fibroblast [1]; [11]): 146 | Population Apoptotic (%) (Fibroblast [1]; [12]): 100% | Population Fragmented Nuclei (%) (Fibroblast [1]; [12]): 15% | Population Healthy Nuclei (%) (Fibroblast [1]; [12]): 81% | Population Hoechst High Intensity Objects (%) (Fibroblast [1]; [12]): 12% | Population Membrane Permeable-Phenotype (%) (Fibroblast [1]; [12]): 18% | Population Mitochondria Different-Phenotype (%) (Fibroblast [1]; [12]): 1% | Population Mitotic Cells (%) (Fibroblast [1]; [12]): 0% | Population Normal (%) (Fibroblast [1]; [12]): 87% | Population Pyknosed Nuclei (%) (Fibroblast [1]; [12]): 2% | Population Tubulin-Different-Phenotype (%) (Fibroblast [1]; [12]): 35% | Total Cell Count (Fibroblast [1]; [12]): 127 | Population Apoptotic (%) (Fibroblast [1]; [13]): 69% | Population Fragmented Nuclei (%) (Fibroblast [1]; [13]): 49% | Population Healthy Nuclei (%) (Fibroblast [1]; [13]): 40% | Population Hoechst High Intensity Objects (%) (Fibroblast [1]; [13]): 55% | Population Membrane Permeable-Phenotype (%) (Fibroblast [1]; [13]): 37% | Population Mitochondria Different-Phenotype (%) (Fibroblast [1]; [13]): 13% | Population Mitotic Cells (%) (Fibroblast [1]; [13]): 30% | Population Normal (%) (Fibroblast [1]; [13]): 44% | Population Pyknosed Nuclei (%) (Fibroblast [1]; [13]): 9% | Population Tubulin-Different-Phenotype (%) (Fibroblast [1]; [13]): 54% | Total Cell Count (Fibroblast [1]; [13]): 297 | Population Apoptotic (%) (Fibroblast [1]; [14]): 33% | Population Fragmented Nuclei (%) (Fibroblast [1]; [14]): 23% | Population Healthy Nuclei (%) (Fibroblast [1]; [14]): 72% | Population Hoechst High Intensity Objects (%) (Fibroblast [1]; [14]): 12% | Population Membrane Permeable-Phenotype (%) (Fibroblast [1]; [14]): 14% | Population Mitochondria Different-Phenotype (%) (Fibroblast [1]; [14]): 4% | Population Mitotic Cells (%) (Fibroblast [1]; [14]): 66% | Population Normal (%) (Fibroblast [1]; [14]): 87% | Population Pyknosed Nuclei (%) (Fibroblast [1]; [14]): 4% | Population Tubulin-Different-Phenotype (%) (Fibroblast [1]; [14]): 38% | Total Cell Count (Fibroblast [1]; [14]): 74 | Growth Rate (Fibroblast [2]; [15]): 0 | Growth Rate (Fibroblast [2]; 6 h, replicate number 2, timepoint 6 hours): 0 | Growth Rate (Fibroblast [2]; 12 h, replicate number 2, timepoint 12 hours): 0 | Growth Rate (Fibroblast [2]; [16]): 1 | Growth Rate (Fibroblast [2]; 18 h, replicate number 2, timepoint 18 hours): 0 | Growth Rate (Fibroblast [2]; [17]): 1 | Growth Rate (Fibroblast [2]; 24 h, replicate number 2, timepoint 24 hours): 0 | Growth Rate (U2OS; [15]): 0 | Growth Rate (U2OS; 6 h, replicate number 1, timepoint 6 hours): 0 | Growth Rate (U2OS; 12 h, replicate number 1, timepoint 12 hours): 1 | Growth Rate (U2OS; [16]): 1 | Growth Rate (U2OS; [17]): 1
